The target of series [1] is cross-linked microtubules. To be noted: cited from earlier work; for Kd: read-out: biochemical Kd; for Ki: read-out: biochemical Ki.
In series [2] the test system is microtubules (taxane binding site) in living HeLa cells. Put plainly: Competition binding assay with PB-GABA-Taxol in living HeLa cells. To be noted: read-out: cellular Ki; PB-GABA-Taxol 1.5 μM, verapamil 100 μM, 37 °C, 4% FBS, 3 h, 60K cells/well.
The target of series [3] is albumin. To be noted: read-out: Kd for albumin; cited from earlier work.
In series [4] the test system is microtubule network of HeLa cells. The series is described as follows: Confocal microscopy of HeLa cells expressing mScarlet-α-Tubulin. Type of series: cell-based. To be noted: 1 h at 37 °C. The essentials: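 HeLa cells transiently transfected to express mScarlet-α-tubulin. Live cells were treated with microtubule modulators for 1 h at 37 °C, and microtubule-network phenotypes were imaged by confocal microscopy.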

The subject of series [5] is microtubules in living HeLa cells. The series is described as follows: Allosteric modulator assay with PB-GABA-Taxol in living HeLa cells. Type of series: binding. To be noted: allosteric modulator model; PB-GABA-Taxol 1.5 μM, verapamil 100 μM, 3 h, 37 °C.
Series [6] has as its target purified GDP-bound microtubules. To be noted: cited from earlier work.
Series [7] can be described thus: Cytotoxicity toward HeLa cells after 48 h by flow cytometry. Type of series: cell-based. To be noted: human.
Series [8] has as its system taxane binding site in living cells. To be noted: read-out: Ki by confocal microscopy; cited from earlier work.

Like-named read-outs stand apart in the source and are kept apart here.

As usually defined, the Kd is the concentration at which binding is half-saturated. What is called Ki is a dissociation constant, usually derived from enzyme kinetics or from competition with a known ligand. As for `CC(=O)O[C@H]1C(=O)[C@@]2(C)[C@H]([C@H](OC(=O)c3ccccc3)[C@]3(O)C[C@H](OC(=O)[C@H](O)[C@@H](NC(=O)c4ccccc4)c4ccccc4)C(C)=C1C3(C)C)[C@]1(OC(C)=O)CO[C@@H]1C[C@@H]2O` [paclitaxel], the Kd in series [1] (ref 65) was 70 ± 0.6 nM; in series [1] (ref 66), 15 nM; in series [1] (ref 68) it was 50 nM; in series [3], 120 nM. In addition, the Ki is 27 ± 11 nM in series [1] (cross-linked microtubules), 31 nM in series [1] (ref 21), 19 nM in series [1] (ref 67) and 22 nM in series [2]. The fluorescent microtubule phenotype entry in series [4] was “enhanced the formation of long microtubule fibers”.

`CC[C@]1(O)C[C@@H]2CN(CCc3c([nH]c4ccccc34)[C@@](C(=O)OC)(c3cc4c(cc3OC)N(C)[C@H]3[C@@](O)(C(=O)OC)[C@H](OC(C)=O)[C@]5(CC)C=CCN6CC[C@]43[C@@H]65)C2)C1` [vinblastine]: the “cooperativity factor α” value in series [5] is 0.18. In addition, the Kd in series [6] was 190 to 1000 nM.

As a reminder, the IC50 is the concentration needed to halve the response being measured. Higher therefore signals weaker potency. For the compound `COc1cc2c(c(OC)c1OC)-c1ccc(OC)c(=O)cc1[C@@H](NC(C)=O)CC2` [colchicine], the IC50 at 48 h in series [7] came out at 20 ± 8 nM. The fluorescent microtubule phenotype entry in series [4] is on record as “disrupted the microtubule network”.

As for `COc1cc2cc(c1Cl)N(C)C(=O)C[C@H](OC(=O)[C@H](C)N(C)C(C)=O)[C@]1(C)O[C@H]1[C@H](C)[C@@H]1C[C@@](O)(NC(=O)O1)[C@H](OC)/C=C/C=C(\C)C2` [maytansine], the “cooperativity factor α” value in series [5] is 0.21.

With `C/C(=C\c1csc(C)n1)[C@@H]1C[C@@H]2O[C@]2(C)CCC[C@H](C)[C@H](O)[C@@H](C)C(=O)C(C)(C)[C@@H](O)CC(=O)N1` [ixabepilone], the Ki in series [2] was 10 nM; in series [8], 7.6 ± 1.6 nM.

For the compound `CO[C@H]1C(=O)[C@]2(C)[C@@H](OC)C[C@H]3OC[C@@]3(OC(C)=O)[C@H]2[C@H](OC(=O)c2ccccc2)[C@]2(O)C[C@H](OC(=O)[C@H](O)[C@@H](NC(=O)OC(C)(C)C)c3ccccc3)C(C)=C1C2(C)C` [cabazitaxel], the Ki in series [1] (ref 17) was 7.4 ± 0.9 nM; in series [2], 6 nM.

Regarding `CC(=O)O[C@H]1C(=O)[C@@]2(C)[C@H]([C@H](OC(=O)c3ccccc3)[C@]3(O)C[C@H](O)C(C)=C1C3(C)C)[C@]1(OC(C)=O)CO[C@@H]1C[C@@H]2O` [baccatin III], the Kd in series [1] (ref 21) is 6700 ± 2000 nM. The Ki in series [2] was 17000 ± 3000 nM.

Take `CC(=O)O[C@@]12CO[C@@H]1C[C@H](O)[C@@]1(C)C(=O)[C@H](O)C3=C(C)[C@@H](OC(=O)[C@H](O)[C@@H](NC(=O)OC(C)(C)C)c4ccccc4)C[C@@](O)([C@@H](OC(=O)c4ccccc4)[C@H]21)C3(C)C` [docetaxel]: the Kd in series [1] (ref 17) is 6.8 ± 0.2 nM; in series [1] (ref 65), 25 ± 0.4 nM. The Ki in series [1] (cross-linked microtubules) was 17 ± 6 nM; in series [2], 16 nM.

The record behind these values is PMC9585582 (ACS Bio & Med Chem Au, 2022).
